For orientation: IC50 means the concentration that inhibits the measured activity by half. What is called MIC is the smallest concentration in the dilution series that meets the test's criterion for growth inhibition. One may read the Papp as a coefficient for how fast a substance crosses the barrier.

The test system of data set [1] is Plasmodium falciparum. The data set can be described thus: Antimalarial activity against asexual blood stages of Plasmodium falciparum Dd2 infected in human erythrocytes incubated for 3 days by ELISA. It counts as functional, organism-based. Particulars: Dd2, 72 h. Put shortly: (§1)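 Asexual blood-stage P. falciparum cultured in human erythrocytes; growth measured by HRP2 double-site sandwich ELISA. IC50 values are the mean of two independent double determinations.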
A general note: In an ELISA, binding on a coated surface is turned into a signal by an enzyme label.

In data set [2] the target is T1, 1-deoxy-D-xylulose 5-phosphate reductoisomerase, apicoplastic (Plasmodium falciparum (isolate 3D7)) (UniProt Q8IKG4).
T1 sequence (whole entry): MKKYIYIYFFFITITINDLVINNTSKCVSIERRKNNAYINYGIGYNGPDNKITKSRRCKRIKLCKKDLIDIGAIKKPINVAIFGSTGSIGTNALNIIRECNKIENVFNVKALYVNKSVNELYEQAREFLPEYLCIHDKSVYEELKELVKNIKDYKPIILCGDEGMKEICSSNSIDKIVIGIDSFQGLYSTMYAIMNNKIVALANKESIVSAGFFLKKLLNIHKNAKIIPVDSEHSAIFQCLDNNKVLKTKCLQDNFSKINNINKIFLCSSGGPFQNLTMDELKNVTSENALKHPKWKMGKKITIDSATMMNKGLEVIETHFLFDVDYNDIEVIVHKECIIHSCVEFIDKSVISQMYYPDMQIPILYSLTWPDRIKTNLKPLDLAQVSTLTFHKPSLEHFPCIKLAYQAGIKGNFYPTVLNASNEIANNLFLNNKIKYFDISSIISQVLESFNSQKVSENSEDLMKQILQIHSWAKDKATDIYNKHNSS
The data set can be described thus: Inhibition of recombinant Plasmodium falciparum IspC expressed in Escherichia coli using 1-deoxy-D-xylulose 5-phosphate as substrate preincubated for 7 days followed by substrate addition in presence of Tris HCL at pH 7.6 by photometric assay.

Data set [3] relates to Plasmodium falciparum. The experiment in a line: Antimalarial activity against asexual blood stages of Plasmodium falciparum 3D7 infected in human erythrocytes incubated for 3 days by ELISA. It counts as functional, organism-based. The settings on record: 3D7, 72 h. Put shortly:
as §1

Data set [4] has as its target T1, 1-deoxy-D-xylulose 5-phosphate reductoisomerase, apicoplastic (Plasmodium falciparum (isolate 3D7)). The data set can be described thus: Inhibition of recombinant Plasmodium falciparum IspC expressed in Escherichia coli using 1-deoxy-D-xylulose 5-phosphate as substrate preincubated for 2 days followed by substrate addition in presence of Tris HCL at pH 7.6 by photometric assay. Put shortly:
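Racemate or single enantiomer (0.6–0.7 mM) held in 100 mM Tris-HCl pH 7.6 with 0.02% NaN3 at 22–23 °C. Aliquots taken at 0, 24 and 48 h and frozen at −80 °C. All aliquots then assayed in parallel for IC50 against P. falciparum IspC: 340 nm NADPH read-out with 0.5 mM DXP.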

Data set [5] is described as follows: Stability of compound in pH 7.6 PBS buffer assessed as parent compound remaining incubated for 72 by HPLC analysis. Type of data set: physicochemical. Put shortly:
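Compound dissolved at 1 mg/mL in phosphate buffer pH 7.6 (Ph. Eur.) and shaken at room temperature for 72 h. Samples at 0, 1, 3, 6, 24 and 72 h (n = 3) run by C18 reversed-phase HPLC with an acetonitrile/water gradient containing 0.1% TFA. Decomposition taken from the loss of peak area at 254 nm.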

The next data set relates to HeLa. The experiment in a line: Cytotoxicity against human HeLa cells assessed as reduction in cell viability incubated for 24 hrs by neutral red assay. It counts as cell-based. Put shortly: (§2)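 Cytotoxicity on HeLa monolayers quantified spectrophotometrically, given as the mean of two independent double determinations. SI is HeLa IC50 divided by the P. falciparum 3D7 IC50.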

Data set [6] concerns Acinetobacter baumannii. The data set can be described thus: Antimicrobial activity against Acinetobacter baumannii ATCC BAA747 incubated for 18 hrs by microbroth dilution assay. It counts as functional. The settings on record: ATCC BAA747, 18 h. For orientation: In broth dilution the organism is exposed to a series of concentrations in liquid medium.
Data set [7] has as its system Klebsiella pneumoniae. The data set can be described thus: Antimicrobial activity against Klebsiella pneumoniae ATCC 13883 incubated for 18 hrs by microbroth dilution assay. Type of data set: functional. Particulars: ATCC 13883, 18 h.
The subject of data set [8] is Escherichia coli. The experiment in a line: Antimicrobial activity against Escherichia coli ATCC BAA 2469 incubated for 18 hrs by microbroth dilution assay. It counts as functional. The settings on record: ATCC BAA 2469, 18 h.
For data set [9], the system named is Mycobacterium tuberculosis. The experiment in a line: Antimycobacterial activity against Mycobacterium tuberculosis H37Rv incubated for 5 days by resazurin dye based assay. Particulars: 120 h. Type of data set: functional. (In general: Resazurin is reduced to fluorescent resorufin, in cell work by metabolically active cells.)
Data set [10] in a line: Selectivity index, ratio of IC50 for human HeLa cells to IC50 for Plasmodium falciparum 3D7. Type of data set: toxicity. Particulars: read-out: Ratio IC50. In short, it runs like this:
as §2

In data set [11] the test system is Acinetobacter baumannii. The data set can be described thus: Antimicrobial activity against Acinetobacter baumannii ATCC BAA 1605 incubated for 18 hrs by microbroth dilution assay. Type of data set: functional. The settings on record: ATCC BAA 1605, 18 h.
In data set [12] the test system is Escherichia coli. The data set can be described thus: Antimicrobial activity against Escherichia coli ATCC 25922 incubated for 18 hrs by microbroth dilution assay. Type of data set: functional. Particulars: ATCC 25922, 18 h.
Data set [13] concerns Klebsiella pneumoniae. The experiment in a line: Antimicrobial activity against Klebsiella pneumoniae ATCC 700603 incubated for 18 hrs by microbroth dilution assay. Type of data set: functional. Particulars: ATCC 700603, 18 h.
For a further data set, the system named is Pseudomonas aeruginosa. The experiment in a line: Antimicrobial activity against Pseudomonas aeruginosa ATCC 27853 incubated for 18 hrs by microbroth dilution assay. Type of data set: functional. The settings on record: ATCC 27853, 18 h.
Data set [14] is described as follows: Apparent permeability in human Caco2 cells by LC-MS/MS analysis. Type of data set: ADME, cell-based. Particulars: Caco-2. In short, it runs like this:
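Compound applied to a polarized Caco2 monolayer. Concentrations measured over time by LC-MS/MS in donor medium, acceptor medium and cells; Papp calculated. Atenolol served as a reference compound.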

The target in data set [15] is T2, 1-deoxy-D-xylulose 5-phosphate reductoisomerase (Escherichia coli, UniProt W8T2T2).
T2 sequence (W8T2T2 whole entry): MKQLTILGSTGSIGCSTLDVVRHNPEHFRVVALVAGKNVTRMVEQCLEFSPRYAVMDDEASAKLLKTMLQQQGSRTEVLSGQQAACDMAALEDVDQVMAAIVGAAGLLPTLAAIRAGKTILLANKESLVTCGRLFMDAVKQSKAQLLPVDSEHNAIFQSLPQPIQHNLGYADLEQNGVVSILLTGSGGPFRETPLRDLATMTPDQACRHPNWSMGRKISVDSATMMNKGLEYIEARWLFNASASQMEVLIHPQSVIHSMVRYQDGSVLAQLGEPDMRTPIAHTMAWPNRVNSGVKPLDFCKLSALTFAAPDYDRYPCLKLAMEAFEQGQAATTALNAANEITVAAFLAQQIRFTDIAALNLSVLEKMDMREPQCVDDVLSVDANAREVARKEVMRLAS
The experiment in a line: Inhibition of recombinant Escherichia coli IspC expressed in Escherichia coli M15 using 1-deoxy-D-xylulose 5-phosphate as substrate by photometric assay. Put shortly:
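E. coli IspC, His-tagged, expressed in E. coli M15 pREP4 (IPTG 1 mM, 36 h at 20 °C) and purified by Ni2+-chelate chromatography to about 95% purity. Reaction mix: 100 mM Tris-HCl pH 7.6, 5 mM MnCl2, 5 mM DTT, 0.5 mM NADPH, 0.02 U enzyme. Inhibitor tested as a 1:3 series from 200 to 0.003 µM. Started with 0.5 mM DXP; NADPH consumption read at 340 nm, room temperature. IC50 fitted from at least eight points.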

Data set [16] addresses T3, 1-deoxy-D-xylulose 5-phosphate reductoisomerase, apicoplastic (Plasmodium falciparum (isolate 3D7), UniProt Q8IKG4).
T3 sequence (Q8IKG4 whole entry): T1 sequence (whole entry)
The data set can be described thus: Inhibition of recombinant Plasmodium falciparum IspC expressed in Escherichia coli using 1-deoxy-D-xylulose 5-phosphate as substrate by photometric assay. In short, it runs like this:
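P. falciparum IspC expressed in E. coli. Reaction mix: 100 mM Tris-HCl pH 7.6, 5 mM MnCl2, 5 mM DTT, 0.5 mM NADPH, 0.02 U enzyme. Inhibitor tested as a 1:3 series from 200 to 0.003 µM. Started with 0.5 mM DXP; read at 340 nm, room temperature. IC50 calculated from at least eight data points; generally two to three independent determinations.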

The target of data set [17] is T4, 1-deoxy-D-xylulose 5-phosphate reductoisomerase (Mycobacterium tuberculosis, UniProt P9WNS1).
T4 sequence (P9WNS1 whole entry): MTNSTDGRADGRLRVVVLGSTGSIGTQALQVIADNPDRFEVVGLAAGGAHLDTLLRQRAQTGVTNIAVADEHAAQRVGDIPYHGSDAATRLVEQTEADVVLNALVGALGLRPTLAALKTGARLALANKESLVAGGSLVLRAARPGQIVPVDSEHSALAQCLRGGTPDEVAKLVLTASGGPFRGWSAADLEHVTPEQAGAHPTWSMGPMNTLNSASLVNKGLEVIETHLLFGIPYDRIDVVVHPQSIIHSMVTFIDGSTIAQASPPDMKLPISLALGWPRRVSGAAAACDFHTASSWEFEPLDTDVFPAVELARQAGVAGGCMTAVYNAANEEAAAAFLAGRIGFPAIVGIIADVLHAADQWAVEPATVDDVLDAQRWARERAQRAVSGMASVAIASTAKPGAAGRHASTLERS
The experiment in a line: Inhibition of recombinant Mycobacterium tuberculosis IspC expressed in Escherichia coli M15 using 1-deoxy-D-xylulose 5-phosphate as substrate by photometric assay.

The source made the active and inactive calls.

Take `CN(O)C(=O)CS[C@@H](c1ccccc1)P(=O)(O)O`: the half-inhibitory concentration (IC50) in the data set with Plasmodium falciparum [1] came out at 0.14 µM; in the data set on Plasmodium falciparum [3], 0.087 µM. The inhibition entry in data set [2] and in [4] was “Active” in each case.
As to `CN(O)C(=O)CS[C@H](c1ccccc1)P(=O)(O)O`, the IC50 in the data set on Plasmodium falciparum [1] and in the data set with Plasmodium falciparum [3] was above 130 µM each time. The inhibition entry in data set [2] and in [4] was “Active” in each case.
Take `CN(O)C(=O)CSC(c1ccccc1)P(=O)(O)O` (racemic): in data set [5], the Stability is reported as above 95%. The 50% inhibitory concentration (IC50) with Plasmodium falciparum [1] is 0.26 µM; with HeLa it was above 1000 µM; in the data set with Plasmodium falciparum [3], 0.19 µM. The minimum inhibitory concentration (MIC) (against Acinetobacter baumannii [6]; against Klebsiella pneumoniae [7]; in the data set on Escherichia coli [8]; in data set [9]; in the data set on Acinetobacter baumannii [11]; in the data set with Escherichia coli [12]) was above 100 µM in each case. The MIC with Klebsiella pneumoniae [13] and against Pseudomonas aeruginosa was above 100 µM each time. Besides, the selectivity ratio in data set [10] is above 37000. The apparent permeability coefficient (Papp) in [14] was 0.14 ×10⁻⁶ cm/s.
`Cc1ccc(C(SCC(=O)NO)P(=O)(O)O)cc1` (racemic): the IC50 in the data set on Plasmodium falciparum [1] was 8 µM; in the data set on HeLa, above 1000 µM; with Plasmodium falciparum [3], 6.5 µM; in data set [15], 0.29 µM; in data set [16], 0.032 µM; in data set [17] it was 8.2 µM. Further, the MIC (with Acinetobacter baumannii [6]; with Klebsiella pneumoniae [7]; in the data set on Escherichia coli [8]; in data set [9]; in the data set with Acinetobacter baumannii [11]; against Escherichia coli [12]) was above 100 µM each time. Besides, the MIC in the data set with Klebsiella pneumoniae [13] and in the data set on Pseudomonas aeruginosa was above 100 µM throughout. For the same molecule, in [10], the selectivity ratio is above 150.
In the case of `COc1cc(OC)cc(C(SCC(=O)NO)P(=O)(O)O)c1` (racemic), the concentration for half-maximal inhibition (IC50) is 0.27 µM with Plasmodium falciparum [1]; above 1000 µM with HeLa; 0.33 µM with Plasmodium falciparum [3]; 0.68 µM in data set [15]; 0.024 µM in data set [16]; 44 µM in data set [17]. Moreover, the minimum inhibitory concentration (MIC) (against Acinetobacter baumannii [6]; against Klebsiella pneumoniae [7]; in the data set with Escherichia coli [8]; in [9]; in the data set with Acinetobacter baumannii [11]; in the data set with Escherichia coli [12]) was above 100 µM each time. Besides, the minimum inhibitory concentration (MIC) in the data set on Klebsiella pneumoniae [13] and in the data set with Pseudomonas aeruginosa was above 100 µM in each case. Besides, the selectivity ratio in data set [10] is above 3000.
With `O=C(CSC(c1cc(F)cc(F)c1)P(=O)(O)O)NO` (racemic), the IC50 with Plasmodium falciparum [1] was 0.87 µM; in the data set on HeLa, above 1000 µM; in the data set with Plasmodium falciparum [3] it was 1.2 µM; in data set [15] it was 0.013 µM; in [16], 0.011 µM; in data set [17], 0.32 µM. The minimal inhibitory concentration (MIC) (against Acinetobacter baumannii [6]; in the data set with Klebsiella pneumoniae [7]; against Escherichia coli [8]; in data set [9]; against Acinetobacter baumannii [11]; in the data set with Escherichia coli [12]) was above 100 µM in each case. Besides, the MIC in the data set with Klebsiella pneumoniae [13] and with Pseudomonas aeruginosa was above 100 µM each time. Moreover, the selectivity ratio in data set [10] was above 810.
